{"data": "Assay results of several laboratories", "target": "Dual specificity mitogen-activated protein kinase kinase 2 (MAP2K2, Homo sapiens, UniProt P36507)", "note": "Each line is one published result; the experiments were not run side by side."}
{"SMILES": "O=C(c1ccc(Nc2ncc(Cl)c(-c3ccc(Cl)s3)n2)cc1)N1CCC(N2CCCC2)CC1", "observed": "binding", "method": "competition with immobilised ligand", "concentration": "1 µM", "remaining binding": "15%"}
{"SMILES": "COc1ccnn2ncc(-c3ccnc(N(C)C)n3)c12", "observed": "binding", "concentration": "1 µM", "remaining binding": "100%"}
{"SMILES": "Cc1cnc(Nc2ccc(C(=O)N3CCC(N4CCCC4)CC3)cc2)nc1-c1cc2ccccc2s1", "observed": "binding", "method": "competition with immobilised ligand", "concentration": "1 µM", "remaining binding": "26%"}
{"SMILES": "CN(CCCC(F)(F)F)c1nccc(-c2cnn3ncccc23)n1", "observed": "binding", "concentration": "1 µM", "remaining binding": "100%"}
{"SMILES": "CC(C)(C)c1ccc(-c2nc(CBr)nn2-c2cccc(O)c2)cc1", "observed": "cell-free assay", "method": "competition with immobilised ligand", "concentration": "10 µM", "remaining binding": "90%"}
{"SMILES": "O=C(NS(=O)(=O)c1ccc(NCC2CCOCC2)c([N+](=O)[O-])c1)c1ccc(N2CCN(Cc3ccc(C(F)(F)F)cc3-c3ccc(Cl)cc3)CC2)cc1Oc1cnc2[nH]ccc2c1", "observed": "cell-free assay", "method": "competition with immobilised ligand", "concentration": "1 µM", "remaining binding": "100%"}
{"SMILES": "COc1ncc2cc3ccccc3nc2c1C#N", "observed": "cell-free assay", "method": "competition with immobilised ligand", "concentration": "5 µM", "remaining binding": "92%"}
{"SMILES": "CC1CCCN1c1nccc(-c2cnn3ncccc23)n1 (stereo not drawn)", "observed": "binding", "concentration": "1 µM", "remaining binding": "96%"}
{"SMILES": "O=C(c1ccc(Nc2ncc(Cl)c(-c3cc4ccccc4s3)n2)cc1)N1CCC(N2CCCC2)CC1", "observed": "binding", "method": "competition with immobilised ligand", "concentration": "1 µM", "remaining binding": "27%"}
{"SMILES": "N#Cc1ccccc1CSc1nnc2c(n1)[nH]c1ccccc12", "observed": "binding", "method": "competition with immobilised ligand", "concentration": "10 µM", "remaining binding": "87%"}
{"SMILES": "CN(C)CC#Cc1ccc(OCCCc2sc(N3CCc4cccc(C(=O)Nc5nc6ccccc6s5)c4C3)nc2C(=O)O)c(F)c1", "observed": "cell-free assay", "method": "competition with immobilised ligand", "concentration": "1 µM", "remaining binding": "100%"}
{"SMILES": "N[C@@H]1CCN(c2nccc(-c3cnn4ncccc34)n2)C1", "observed": "binding", "concentration": "1 µM", "remaining binding": "84%"}
{"SMILES": "C[C@@H]1CN(c2ccc3ncc(-c4ccc5[nH]nc(C6CC6)c5c4)n3n2)C[C@H](C)O1", "observed": "binding", "method": "competition with immobilised ligand", "concentration": "50 nM", "remaining binding": "72%"}
{"SMILES": "CCOC(=O)c1cc2cc(-c3cc(C(=O)NCc4ccc(C(=O)O)cc4)nn3C)ccc2[nH]1", "observed": "cell-free assay", "method": "competition with immobilised ligand", "concentration": "0.1 µM", "remaining binding": "83%"}
{"SMILES": "O=C(NCC1CCOCC1)c1n[nH]cc1NC(=O)c1c(F)cccc1F", "observed": "binding", "method": "competition with immobilised ligand", "concentration": "1 µM", "remaining binding": "100%"}
{"SMILES": "CC(=O)c1c(NS(C)(=O)=O)c2cc(-c3ccc(Cl)cc3)c(-c3ccc(Cl)cc3Cl)nc2n(C)c1=O", "observed": "cell-free assay", "method": "competition with immobilised ligand", "concentration": "1 µM", "remaining binding": "100%"}
{"SMILES": "COc1cnc(Nc2cccc(S(N)(=O)=O)c2)nc1N1CCN(c2ccccc2)CC1", "observed": "binding", "method": "competition with immobilised ligand", "concentration": "1 µM", "remaining binding": "83%"}
{"SMILES": "C[C@@H]1CN(c2cc(-c3n[nH]c4ccc(OC5(C)CC5)cc34)ncn2)C[C@H](C)O1", "observed": "cell-free assay", "method": "competition with immobilised ligand", "concentration": "0.1 µM", "remaining binding": "85%"}
{"SMILES": "FC(F)(F)Oc1cccc(-c2cnc3ccc(-c4ccncc4)nn23)c1", "observed": "cell-free assay", "method": "competition with immobilised ligand", "concentration": "5 µM", "remaining binding": "72%"}
{"SMILES": "CN(C)c1ncc(F)c(-c2cnn3ncccc23)n1", "observed": "binding", "concentration": "1 µM", "remaining binding": "74%"}
{"SMILES": "CO[C@@H](C)c1c(Nc2ccc([C@@H](N(C)C(=O)C3CCS(=O)(=O)CC3)C(F)(F)F)cc2)cnc2cc(Cl)nn12", "observed": "cell-free assay", "method": "competition with immobilised ligand", "concentration": "1 µM", "remaining binding": "97%"}
{"SMILES": "C[C@@H](c1ccc(-n2cnc3c(N)ncnc32)cc1)N1CCc2nn(C)c(Cc3ccccc3)c2C1=O", "observed": "binding", "method": "competition with immobilised ligand", "concentration": "0.1 µM", "remaining binding": "92%"}
{"SMILES": "C[C@H]1CCN(c2nccc(-c3cnn4ncccc34)n2)C1", "observed": "binding", "concentration": "1 µM", "remaining binding": "100%"}
{"SMILES": "O=C(O)[C@@H]1[C@@H](Cn2nnc3ccccc3c2=O)CC[C@H]1C(=O)c1ccc(OCCC2CCOCC2)cc1", "observed": "cell-free assay", "method": "competition with immobilised ligand", "concentration": "1 µM", "remaining binding": "100%"}
